GSK3A inh: inhibitors of human GSK-3 alpha kinase | 320,000 compounds, 0.1% hits | ADP-Glo luminescence, 60 min | inhibition, % at 10 µM;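 active = more than half of replicates show inhibition above 20%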;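 note: GST-tagged GSK-3 alpha with peptide substrate and 25 µM ATP; 0% = DMSO neutral wells and 100% = GW8510 positive control wells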
Target sequence (P49840 whole entry, looked up): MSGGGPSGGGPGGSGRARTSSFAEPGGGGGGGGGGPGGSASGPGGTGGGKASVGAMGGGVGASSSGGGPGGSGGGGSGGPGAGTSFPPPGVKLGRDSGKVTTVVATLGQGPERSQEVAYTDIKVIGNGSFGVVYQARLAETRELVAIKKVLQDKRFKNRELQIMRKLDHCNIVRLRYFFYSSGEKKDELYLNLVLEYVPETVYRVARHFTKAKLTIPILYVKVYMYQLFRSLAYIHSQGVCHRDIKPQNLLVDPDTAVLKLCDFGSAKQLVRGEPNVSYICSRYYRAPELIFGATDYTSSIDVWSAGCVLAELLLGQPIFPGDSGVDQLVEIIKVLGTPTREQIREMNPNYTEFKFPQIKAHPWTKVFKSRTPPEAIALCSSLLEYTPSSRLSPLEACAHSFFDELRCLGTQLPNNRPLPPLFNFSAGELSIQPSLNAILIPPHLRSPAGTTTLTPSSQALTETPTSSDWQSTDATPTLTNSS
STK33 inh: human STK33 kinase inhibition. Q9BYT3. purified STK33, MBP phosphorylation, ADP-Glo luminescence. inhibition, % at 10 µM. 320,000 compounds, 0.073% hits;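 active = inhibition at or above 25%, using the most active replicate where run in duplicate; inactive = inhibition below 25%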
CDK5 p35 inh: blocks human CDK5/p35 kinase activity. Q00535+Q15078. Recombinant CDK5/p35, ADP-Glo luminescence, 60 min. inhibition, % at 10 µM. 330,000 compounds, 0.01% hits. AID 488839;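 active = highest replicate inhibition of at least 50% and at least 75% of replicates reaching 50%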;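 note: plate controls were DMSO neutral control for no effect and GW8510 at 10 µM for full effect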
GSK3beta inhib: human GSK3beta kinase inhibition. GST-GSK3beta kinase, ADP-Glo luminescence, 60 min; active compounds read low. activity score (negative = inhibition), % at 10 µM. 300,000 compounds, 0.038% hits;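 active = more than half of replicate wells score below -50%, meaning over 50% inhibition versus plate controls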;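 note: 0% = median DMSO wells and -100% = median GW8510 positive control wells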
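Assay system: GST-fused GSK3beta enzyme, cell-free / Medium: Tris pH 7.5 buffer with MgCl2, DTT, BSA, heparin / Also added: peptide substrate plus 25 µM ATP (final) / Compound: 10 µM single point / Timing: kinase reaction with compound 60 min at room temperature / Detection: ADP-Glo luminescence / Benchmarks: DMSO neutral wells and GW8510 at 20 µM as positive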
DYRK1A inh: Dyrk1A (rat) kinase inhibition. ADP-Glo luminescence, NFATc1 peptide. inhibition, % at 12.5 µM. 310,000 compounds, 0.43% hits. AID 504441; in the data active = inhibition above about 50%;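 note: plate controls were vehicle with enzyme for no effect and no enzyme for full effect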
* marks the source's active call; other numbers are inactive results; / = no result given; ! = not confirmed by another sample. The full list was thinned out, with hits kept by preference.

SMILES	GSK3A inh	STK33 inh	CDK5 p35 inh	GSK3beta inhib	DYRK1A inh
COc1ccc(-c2nc3ccccc3s2)cc1O	4	3	3	-2	-4
CCOc1ccccc1C(=O)Nc1cc(Cl)ccc1O	0	26*	0	-3	23
O=C1C(C=Nc2ccccc2)=C(O)c2ccccc21	1	9	2	-4	40
Cc1cccc(NC(=O)CSc2nnc(-c3ccco3)c(-c3ccco3)n2)c1	/	/	-2	/	2
CCC(=O)N1CCC2(CC1)Oc1ccc(Cl)cc1C(=O)C21CC(c2ccccc2)=NO1 (stereo not drawn)	1	0	2	1	11
COc1ccc(C)cc1NC(=O)COC(=O)c1c(C)nn(-c2ccccc2)c1C	14	0	0	/	/
Cc1ccc(N2CC(C(=O)Nc3ncc([N+](=O)[O-])s3)CC2=O)cc1 (stereo not drawn)	51*	0	1	-22	-2
CSc1ccccc1Sc1cc(C(=O)O)c2ccccc2n1	-2	-2	-1	0	3
COc1ccc(C(=O)O/N=C(\C)c2ccccc2)cc1	25	29*	37	-28	37
CCCCCCCCCCCCCCCCn1cc[n+](C)c1	24	27*!	4	-18	0
O=C(Nc1ccc(Cl)cc1)c1csc(-c2ccccc2)n1	-3	1	0	-1	-3
O=C(N/N=C/c1ccccn1)c1sc2ccccc2c1Cl	21	8	1	-18	64*
COc1ccc(C2=CC3=C(Br)C(=O)C(C)(O)C(=O)C3=CO2)cc1 (stereo not drawn)	0	29*	3	2	4
C/C(=N\O)c1ccc(Cl)c(Cl)c1	-3	1	/	4	/
CC(=O)Nc1cccc2c1C(=O)NC2=O	72*	1	1	2	22
COc1ccc(C=C2SC(=O)NC2=O)cc1OC	/	/	-1	/	/
COc1cccc(C(=O)Nc2ccc(F)cc2F)c1	-3	2	0	0	6
O=C(Nc1nc(-c2cccs2)cs1)c1ccco1	-2	-4	0	0	8
Cc1ccc(C(=O)O/N=C(\N)c2ccccn2)c(Cl)c1	34	29*	34	-31	27
Cc1cc(Cn2nc(C(=O)NCc3cccc(Br)c3)cc2-c2ccccc2)on1	-2	2	-1	/	-4
O=C(CSc1nnc(Nc2ccccc2)s1)NCc1cccs1	-3	-2	-1	-4	4
Cc1cccc(/C(N)=N/OC(=O)c2ccc3c(c2)OCO3)c1	35	32*	23	-25	23
CN(Cc1cnn(C)c1)C(=O)C1CCC(=O)N(Cc2cccc(C(F)(F)F)c2)C1 (stereo not drawn)	0	-2	0	-4	0
Nc1nc(NCCOCCO)nc(NCC2CCCO2)c1[N+](=O)[O-] (stereo not drawn)	60*	-1	1	-60*	-3
O=C(O)Cn1cc(/C=c2/sc3nc4ccccc4n3c2=O)c2ccccc21	-2	32*	-2	-2	47
O=c1[nH]c2c(s1)C(c1ccc(O)cc1)C1C3CCC(C3)C1S2 (stereo not drawn)	75*	0	-2	3	6
Nc1c(CO)nnn1-c1ccccc1	50*	1	1	-21	6
COc1ccc(/C=N/n2c(-c3n[nH]c4c3CCC4)n[nH]c2=S)cc1OC	9	0	1	2	-1
O=C1NC2c3ccccc3C(=O)N2c2c1cnn2-c1ccccc1 (stereo not drawn)	12	28*	0	0	18
COC(=O)c1cc(NC(=O)C2COc3ccccc3O2)cc(C(=O)OC)c1 (stereo not drawn)	-2	29*	0	3	4
